Legend:
[1] = system: Mycobacterium tuberculosis; assay: Antimycobacterial activity against Mycobacterium tuberculosis H37Rv 331/88 after 14 days; format: functional; settings: H37Rv 331/88, 336 h
[2] = system: Mycobacterium tuberculosis; assay: Antimycobacterial activity against Mycobacterium tuberculosis H37Rv 331/88 after 21 days; format: functional; settings: H37Rv 331/88, 504 h
[3] = system: Mycobacterium avium; assay: Antimycobacterial activity against Mycobacterium avium 330/80 after 14 days; format: functional; settings: 330/80, 336 h
[4] = system: Mycobacterium avium; assay: Antimycobacterial activity against Mycobacterium avium 330/80 after 21 days; format: functional; settings: 330/80, 504 h
[5] = system: Mycobacterium kansasii; assay: Antimycobacterial activity against Mycobacterium kansasii 235/80 after 7 days; format: functional; settings: 235/80, 168 h
In short: (§1)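 Šula's semisynthetic medium micromethod at 37 °C, read after 7, 14 and 21 days. The 1.0 McFarland suspension was diluted 10^-4. MIC determined. 6509/96 is a clinical isolate.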

[6] = system: Mycobacterium kansasii; assay: Antimycobacterial activity against Mycobacterium kansasii 235/80 after 14 days; format: functional; settings: 235/80, 336 h; in short: as §1
[7] = system: Mycobacterium kansasii; assay: Antimycobacterial activity against Mycobacterium kansasii 235/80 after 21 days; format: functional; settings: 235/80, 504 h; in short: as §1
[8] = system: Mycobacterium kansasii; assay: Antimycobacterial activity against Mycobacterium kansasii 6509/96 after 7 days; format: functional; settings: 6509/96, 168 h; in short: as §1
[9] = system: Mycobacterium kansasii; assay: Antimycobacterial activity against Mycobacterium kansasii 6509/96 after 14 days; format: functional; settings: 6509/96, 336 h; in short: as §1
[10] = system: Mycobacterium kansasii; assay: Antimycobacterial activity against Mycobacterium kansasii 6509/96 after 21 days; format: functional; settings: 6509/96, 504 h; in short: as §1
[11] = system: Staphylococcus aureus; assay: Antibacterial activity against Staphylococcus aureus CCM 4516/08 after 24 hrs by microdilution broth method; format: functional; settings: CCM 4516/08, 24 h
[12] = system: Staphylococcus aureus; assay: Antibacterial activity against Staphylococcus aureus CCM 4516/08 after 48 hrs by microdilution broth method; format: functional; settings: CCM 4516/08, 48 h
[13] = system: Staphylococcus aureus; assay: Antibacterial activity against methicillin-resistant Staphylococcus aureus H 5996/08 after 24 hrs by microdilution broth method; format: functional; settings: H 5996/08, 24 h
[14] = system: Staphylococcus aureus; assay: Antibacterial activity against methicillin-resistant Staphylococcus aureus H 5996/08 after 48 hrs by microdilution broth method; format: functional; settings: H 5996/08, 48 h
[15] = system: Staphylococcus epidermidis; assay: Antibacterial activity against Staphylococcus epidermidis H 6966/08 after 24 hrs by microdilution broth method; format: functional; settings: H 6966/08, 24 h
In short: (§2)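 Mueller-Hinton broth microdilution (modified M07-A07), pH 7.4 (±0.2). Compounds dissolved in DMSO, tested at final 500 to 0.49 µmol/L. Inoculum in sterile water matched to 0.5 McFarland. Incubated in the dark, humid atmosphere, 35 °C, read at 24 and 48 h visually and at 540 nm. MIC taken as ≥95% growth reduction (IC95) versus control.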

[16] = system: Staphylococcus epidermidis; assay: Antibacterial activity against Staphylococcus epidermidis H 6966/08 after 48 hrs by microdilution broth method; format: functional; settings: H 6966/08, 48 h; in short: as §2
[17] = system: Enterococcus sp.; assay: Antibacterial activity against Enterococcus sp. J 14365/08 after 24 hrs by microdilution broth method; format: functional; settings: J 14365/08, 24 h; in short: as §2
[18] = system: Enterococcus sp.; assay: Antibacterial activity against Enterococcus sp. J 14365/08 after 48 hrs by microdilution broth method; format: functional; settings: J 14365/08, 48 h; in short: as §2
[19] = system: Escherichia coli; assay: Antibacterial activity against Escherichia coli CCM4517 after 24 hrs by microdilution broth method; format: functional; settings: CCM4517, 24 h; in short: as §2
[20] = system: Escherichia coli; assay: Antibacterial activity against Escherichia coli CCM4517 after 48 hrs by microdilution broth method; format: functional; settings: CCM4517, 48 h; in short: as §2
[21] = system: Klebsiella pneumoniae; assay: Antibacterial activity against Klebsiella pneumoniae D 11750/08 after 24 hrs by microdilution broth method; format: functional; settings: D 11750/08, 24 h; in short: as §2
[22] = system: Klebsiella pneumoniae; assay: Antibacterial activity against Klebsiella pneumoniae D 11750/08 after 48 hrs by microdilution broth method; format: functional; settings: D 11750/08, 48 h; in short: as §2
[23] = system: Klebsiella pneumoniae; assay: Antibacterial activity against ESBL-positive Klebsiella pneumoniae J 14368/08 after 24 hrs by microdilution broth method; format: functional; settings: J 14368/08, 24 h; in short: as §2
[24] = system: Klebsiella pneumoniae; assay: Antibacterial activity against ESBL-positive Klebsiella pneumoniae J 14368/08 after 48 hrs by microdilution broth method; format: functional; settings: J 14368/08, 48 h; in short: as §2
[25] = system: Pseudomonas aeruginosa; assay: Antibacterial activity against Pseudomonas aeruginosa CCM 1961 after 24 hrs by microdilution broth method; format: functional; settings: CCM 1961, 24 h; in short: as §2
[26] = system: Pseudomonas aeruginosa; assay: Antibacterial activity against Pseudomonas aeruginosa CCM 1961 after 48 hrs by microdilution broth method; format: functional; settings: CCM 1961, 48 h; in short: as §2
[27] = system: Candida albicans; assay: Antifungal activity against Candida albicans ATCC 44859 after 24 hrs by microdilution broth method; format: functional; settings: ATCC 44859, 24 h
In short: (§3)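 CLSI M27-A3 broth microdilution in RPMI 1640 with glutamine, buffered to pH 7.0 with MOPS; DMSO diluent. Yeast inoculum 5 × 10^3 ± 0.2 CFU/mL. Moulds grown on Sabouraud agar 3–10 days before spore harvest, final inoculum 0.5-5 × 10^4 CFU/mL, checked in a Bürker chamber. Incubated dark, humid, 35 °C, read at 24 and 48 h visually and at 540 nm. MIC taken as ≥80% (yeasts) or ≥50% (filamentous) growth reduction versus control.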

[28] = system: Candida albicans; assay: Antifungal activity against Candida albicans ATCC 44859 after 48 hrs by microdilution broth method; format: functional; settings: ATCC 44859, 48 h; in short: as §3
[29] = system: Candida tropicalis; assay: Antifungal activity against Candida tropicalis 156 after 24 hrs by microdilution broth method; format: functional; settings: Candida tropicalis, 156, 24 h; in short: as §3
[30] = system: Candida tropicalis; assay: Antifungal activity against Candida tropicalis 156 after 48 hrs by microdilution broth method; format: functional; settings: Candida tropicalis, 156, 48 h; in short: as §3
[31] = system: Pichia kudriavzevii; assay: Antifungal activity against Candida krusei E28 after 24 hrs by microdilution broth method; format: functional; settings: E28, 24 h; in short: as §3
[32] = system: Pichia kudriavzevii; assay: Antifungal activity against Candida krusei E28 after 48 hrs by microdilution broth method; format: functional; settings: E28, 48 h; in short: as §3
[33] = system: Nakaseomyces glabratus; assay: Antifungal activity against Candida glabrata 20/I after 24 hrs by microdilution broth method; format: functional; in short: as §3
[34] = system: Nakaseomyces glabratus; assay: Antifungal activity against Candida glabrata 20/I after 48 hrs by microdilution broth method; format: functional; in short: as §3
[35] = system: Trichosporon asahii; assay: Antifungal activity against Trichosporon asahii 1188 after 24 hrs by microdilution broth method; format: functional; settings: Trichosporon asahii, 1188, 24 h; in short: as §3
[36] = system: Trichosporon asahii; assay: Antifungal activity against Trichosporon asahii 1188 after 48 hrs by microdilution broth method; format: functional; settings: Trichosporon asahii, 1188, 48 h; in short: as §3
[37] = system: Aspergillus fumigatus; assay: Antifungal activity against Aspergillus fumigatus 231 after 24 hrs by microdilution broth method; format: functional; settings: Aspergillus fumigatus, 231, 24 h; in short: as §3
[38] = system: Aspergillus fumigatus; assay: Antifungal activity against Aspergillus fumigatus 231 after 48 hrs by microdilution broth method; format: functional; settings: Aspergillus fumigatus, 231, 48 h; in short: as §3
[39] = system: Lichtheimia corymbifera; assay: Antifungal activity against Absidia corymbifera 272 after 24 hrs by microdilution broth method; format: functional; settings: Lichtheimia corymbifera, 272, 24 h; in short: as §3
[40] = system: Lichtheimia corymbifera; assay: Antifungal activity against Absidia corymbifera 272 after 48 hrs by microdilution broth method; format: functional; settings: Lichtheimia corymbifera, 272, 48 h; in short: as §3
[41] = system: Trichophyton mentagrophytes; assay: Antifungal activity against Trichophyton mentagrophytes 445 after 24 hrs by microdilution broth method; format: functional; settings: Trichophyton mentagrophytes, 445, 24 h
[42] = system: Trichophyton mentagrophytes; assay: Antifungal activity against Trichophyton mentagrophytes 445 after 48 hrs by microdilution broth method; format: functional; settings: Trichophyton mentagrophytes, 445, 48 h
[43] = system: HepG2; assay: Cytotoxicity against human HepG2 cells after 24 hrs […]; format: cell-based; settings: HepG2, 24 h
[44] = Selectivity index, ratio of CI50 for human HepG2 cells to MIC100 for Mycobacterium tuberculosis H37Rv 331/88

O=C(Nc1cccc(C(F)(F)F)c1)c1ccc([N+](=O)[O-])cc1O
3.9 µM: MIC [11] | MIC [12]
8 µM: MIC [1] | MIC [2] | MIC [5] | MIC [8]
7.81 µM: MIC [16]
0.35: Selectivity Index [44]
16 µM: MIC [6] | MIC [7] | MIC [9] | MIC [10]
62.5 µM: MIC [3] | MIC [4] | MIC [35]
> 500 µM: MIC [23] | MIC [24] | MIC [25] | MIC [26] | MIC [27] | MIC [28] | MIC [29] | MIC [30] | MIC [32] | MIC [33] | MIC [34] | MIC [38] | MIC [40] | MIC [41] | MIC [42]
1.95 µM: MIC [13] | MIC [14] | MIC [15]
500 µM: MIC [18] | MIC [19] | MIC [20] | MIC [21] | MIC [22] | MIC [37] | MIC [39]
2800 nM: IC50 [43]
250 µM: MIC [17] | MIC [31] | MIC [36]
